Results as given in ChEMBL document CHEMBL2331243, “Discovery and mechanism study of SIRT1 activators that promote the deacetylation of fluorophore-labeled substrate” (J Med Chem, 2013).
Positions count from the first letter of the chain named. Active and inactive are the calls of the source. No cut-off for these calls is given here.

Columns and labels:
[1] = Stability of the compound in fresh cell medium at 100 uM after 120 mins; assay type: physicochemical; conditions: 2 h
Method in brief: (§1)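 MCF-7 cells were exposed to 100 μM compound for 0–360 min. Medium and acetonitrile-treated washed cells were collected separately at each time point. Compound spiked into fresh cell-free medium and handled the same way served as control. Samples were centrifuged and quantified by reversed-phase HPLC.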

[2] = molecular target: NAD-dependent protein deacetylase sirtuin-1 (Homo sapiens, UniProt Q96EB6, Q345A); experiment: Activation of SIRT1 Q345A mutant (unknown origin)
NAD-dependent protein deacetylase sirtuin-1 (Homo sapiens, UniProt Q96EB6, Q345A), sequence (Q96EB6 2-747 Q345A limits assumed): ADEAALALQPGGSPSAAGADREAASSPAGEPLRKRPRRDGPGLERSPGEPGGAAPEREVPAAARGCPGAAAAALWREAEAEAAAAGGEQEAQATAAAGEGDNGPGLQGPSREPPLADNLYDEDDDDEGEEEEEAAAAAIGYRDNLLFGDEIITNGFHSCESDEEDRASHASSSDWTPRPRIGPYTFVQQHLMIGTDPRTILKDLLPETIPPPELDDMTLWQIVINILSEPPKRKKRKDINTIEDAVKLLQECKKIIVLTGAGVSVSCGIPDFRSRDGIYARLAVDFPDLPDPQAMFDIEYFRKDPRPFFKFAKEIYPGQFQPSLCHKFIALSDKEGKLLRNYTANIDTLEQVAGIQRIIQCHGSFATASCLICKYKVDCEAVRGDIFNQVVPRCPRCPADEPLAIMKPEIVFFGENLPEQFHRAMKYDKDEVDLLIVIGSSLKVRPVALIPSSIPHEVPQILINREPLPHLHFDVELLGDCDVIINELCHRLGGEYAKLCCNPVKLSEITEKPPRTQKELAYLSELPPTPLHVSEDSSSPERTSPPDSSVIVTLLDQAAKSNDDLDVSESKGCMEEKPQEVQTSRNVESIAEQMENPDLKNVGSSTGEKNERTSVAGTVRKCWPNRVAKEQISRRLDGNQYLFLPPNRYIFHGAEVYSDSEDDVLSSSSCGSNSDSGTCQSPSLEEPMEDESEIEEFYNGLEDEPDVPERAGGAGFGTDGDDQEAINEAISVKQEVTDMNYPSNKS
Method in brief: (§2)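 His-tagged SIRT1 Q345A or V445A mutants were made by site-directed mutagenesis and expressed in E. coli, Ni-NTA purified. They were assayed under the same screening conditions as wild type: 750 μM NAD⁺, 31.25 μM ac-RHKK_ac-AMC, pH 8.0 Tris buffer, trypsin release of AMC, ex 340 / em 490 nm. Compounds came from 3-fold DMSO dilutions. EC1.5 (50% activity increase) was taken from a dose–response fit.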

[3] = molecular target: T1, NAD-dependent protein deacetylase sirtuin-1 (Homo sapiens, UniProt Q96EB6); experiment: Activation of N-terminal His6-tagged SIRT1 (156 to 664 amino acid residues) (unknown origin) expressed in Escherichia coli BL21(DE3) using ac-RHKKac-AMC as substrate after 45 mins by fluorometric analysis
T1 sequence (Q96EB6 whole entry): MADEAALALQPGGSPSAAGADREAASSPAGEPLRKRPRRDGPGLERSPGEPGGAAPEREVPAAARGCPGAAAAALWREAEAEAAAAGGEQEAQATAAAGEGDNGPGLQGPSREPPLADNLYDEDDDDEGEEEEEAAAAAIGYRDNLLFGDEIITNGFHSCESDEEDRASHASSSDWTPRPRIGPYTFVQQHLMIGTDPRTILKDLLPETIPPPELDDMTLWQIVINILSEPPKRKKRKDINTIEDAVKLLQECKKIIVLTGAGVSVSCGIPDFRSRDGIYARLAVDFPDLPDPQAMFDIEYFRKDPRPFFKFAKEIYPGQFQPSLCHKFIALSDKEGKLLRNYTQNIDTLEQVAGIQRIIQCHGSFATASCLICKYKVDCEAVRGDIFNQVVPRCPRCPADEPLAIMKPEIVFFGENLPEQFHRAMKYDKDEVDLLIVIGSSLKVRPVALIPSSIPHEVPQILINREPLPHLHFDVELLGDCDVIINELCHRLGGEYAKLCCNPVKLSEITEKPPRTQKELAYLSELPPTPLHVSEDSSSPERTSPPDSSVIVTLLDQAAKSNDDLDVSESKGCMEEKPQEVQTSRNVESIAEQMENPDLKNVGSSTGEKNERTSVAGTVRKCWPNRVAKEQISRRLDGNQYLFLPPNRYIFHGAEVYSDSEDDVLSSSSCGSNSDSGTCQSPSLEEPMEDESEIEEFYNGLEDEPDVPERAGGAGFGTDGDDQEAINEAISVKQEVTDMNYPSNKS

[4] = system: NAD-dependent protein deacetylase sirtuin-1 (Homo sapiens), Q96EB6 [UNDEFINED MUTATION]; experiment: Ratio of EC50 for SIRT1 V445A mutant (unknown origin) to EC50 for wild type SIRT1 (unknown origin)
MCF7 = experiment: Drug uptake in human MCF7 cells at 100 uM measured at 30 mins; assay type: ADME, cell-based; conditions: mcf7, 0.5 h; method in brief: as §1
[5] = system: T2, NAD-dependent protein deacetylase sirtuin-1 (Homo sapiens), Q96EB6 [Q345A]; experiment: Activation of SIRT1 Q345A mutant (unknown origin) at 10 uM relative to control
T2 sequence (whole entry): T1 sequence (Q96EB6 whole entry) with Q345A

[6] = Stability of the compound in cultured medium at 100 uM after 30 mins; assay type: physicochemical; conditions: 0.5 h; method in brief: as §1
[7] = molecular target: NAD-dependent protein deacetylase sirtuin-1 (Homo sapiens, UniProt Q96EB6, V445A); experiment: Activation of SIRT1 V445A mutant (unknown origin); method in brief: as §2
NAD-dependent protein deacetylase sirtuin-1 (Homo sapiens, UniProt Q96EB6, V445A), sequence (Q96EB6 2-747 V445A limits assumed): as the sequence (Q96EB6 2-747 Q345A limits assumed) above, with A344Q, V444A counted along it

[8] = molecular target: T3, NAD-dependent protein deacetylase sirtuin-1 (Homo sapiens) (UniProt Q96EB6); experiment: Activation of SIRT1 in human MCF7 cells assessed as reduction in doxorubicin-induced acetyl-p53 level at 60 uM after 6 hrs by Western blotting analysis; assay type: cell-based
T3 sequence (whole entry): T1 sequence (Q96EB6 whole entry)
Method in brief: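 MCF-7 cells were seeded at 1 × 10⁵ per well in DMEM with 10% FCS and grown 24 h at 37 °C, 5% CO₂. Graded compound concentrations were added together with 0.1 μM TSA and 5 μM doxorubicin for 6 h. Lysate (50 μg protein) was run on a 9% gel and blotted with an anti-acetyl-p53 (Lys382) polyclonal antibody at 4 °C overnight, then HRP anti-rabbit IgG with chemiluminescence.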

[9] = system: NAD-dependent protein deacetylase sirtuin-1 (Homo sapiens), Q96EB6 [UNDEFINED MUTATION]; experiment: Ratio of EC50 for SIRT1 Q345A mutant (unknown origin) to EC50 for wild type SIRT1 (unknown origin)
[10] = molecular target: T3, NAD-dependent protein deacetylase sirtuin-1 (Homo sapiens); experiment: Activation of N-terminal His6-tagged SIRT1 (156 to 664 amino acid residues) (unknown origin) expressed in Escherichia coli BL21(DE3) using ac-RHKKac-AMC as substrate at 50 uM after 45 mins by fluorimetric analysis relative to control
Method in brief: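 Fluorogenic deacetylation screen: 1 μM SIRT1 with 750 μM NAD⁺ and 31.25 μM ac-RHKK_ac-AMC in Tris buffer (25 mM Tris, 137 mM NaCl, 2.7 mM KCl, 1 mM MgCl₂, pH 8.0). Compounds at 50 μM from DMSO stocks; DMSO alone as blank. Trypsin then releases AMC from deacetylated peptide; fluorescence read at 340/490 nm.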

[11] = system: T4, NAD-dependent protein deacetylase sirtuin-1 (Homo sapiens), Q96EB6 [V445A]; experiment: Activation of SIRT1 V445A mutant (unknown origin) at 10 uM relative to control
T4 sequence (whole entry): T1 sequence (Q96EB6 whole entry) with V445A

[12] = Stability of the compound in cultured medium assessed as compound remaining at 100 uM after 30 mins; assay type: physicochemical; conditions: 6 h, in the assay text read “after 6 hrs” for “after 30 mins”; method in brief: as §1

In the case of `O=C(N/N=C/c1cc(Br)c(O)c(Br)c1O)c1ccc2cc(Br)ccc2c1`, the Stability [1] is reported as “Stable”, the EC50 [2] is reported as 12.2 µM and the EC50 [3] is reported as 2.7 µM. For the same compound, the Ratio EC50 [4] was 2, the Drug uptake (MCF7) was “Active” and the max activation [5] was 237%. The Stability [6] was “Stable”, the EC50 [7] was 4.8 µM and the Activity [8] was “inactive”. For the same compound, the Ratio EC50 [9] was 4, the max activation [10] was 647% and the max activation [11] was 353%. For the same compound, the Stability [12] was 20 µM.
